Activity and Ki data for five compounds are collected here from ChEMBL document CHEMBL3259715, “Shuttle-cargo fusion molecules of transport peptides and the hD2/3 receptor antagonist fallypride: a feasible approach to preserve ligand-receptor binding?” (J Med Chem, 2014).

Series [1] is described as follows: Cytotoxicity against hCMEC/D3 cells at 0.1 to 50 uM after 4 hrs by Alamar Blue assay. It is filed as cell-based. To be noted: human, hcmec/d3, 4 h. In outline: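 Cytotoxicity was tested by AlamarBlue on hCMEC/D3 cells, the same cells used for the calcein assay. The read-out is the fall in metabolic activity, seen as reduced redox potential of viable cells.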
For orientation: Alamar Blue is a resazurin reagent that responds to reducing activity.

Another series concerns the target D(2) dopamine receptor (Homo sapiens, UniProt P14416). The series can be described thus: Displacement of [3H]spiperone from human D2 receptor transfected in HEK cells. The class given is cell-based, HEK293.
Series [2] in a line: Activity at P-gp in hCMEC/D3 cells at 0.1 to 50 uM after 15 mins by calcein-AM assay. The class given is ADME, cell-based. To be noted: human, cmec/d3, 0.25 h.

D(2) dopamine receptor, sequence (P14416 whole entry): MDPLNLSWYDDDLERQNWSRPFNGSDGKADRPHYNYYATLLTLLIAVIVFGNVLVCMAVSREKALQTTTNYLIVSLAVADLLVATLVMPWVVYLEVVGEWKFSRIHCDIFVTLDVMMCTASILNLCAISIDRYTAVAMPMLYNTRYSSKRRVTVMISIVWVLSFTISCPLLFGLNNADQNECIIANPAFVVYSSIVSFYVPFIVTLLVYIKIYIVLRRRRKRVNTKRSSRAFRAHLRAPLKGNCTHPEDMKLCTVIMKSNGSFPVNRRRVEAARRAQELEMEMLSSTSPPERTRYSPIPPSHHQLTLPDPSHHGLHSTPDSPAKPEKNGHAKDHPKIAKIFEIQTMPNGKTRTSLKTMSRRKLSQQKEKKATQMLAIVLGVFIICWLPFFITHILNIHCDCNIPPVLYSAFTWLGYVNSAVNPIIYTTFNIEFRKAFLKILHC

Turning to `C=CCN1CCC[C@H]1CNC(=O)c1cc(CCCSC2CC(=O)N(CCCCCC(=O)N[C@H](C(=O)N[C@@H](Cc3ccccc3)C(=O)N[C@@H](Cc3ccccc3)C(=O)N[C@@H](Cc3ccc(O)cc3)C(=O)NCC(=O)NCC(=O)N[C@@H](CO)C(=O)N[C@@H](CCCNC(=N)N)C(=O)NCC(=O)N[C@@H](CCCCNC(=O)CN3CCN(CC(=O)O)CCN(CC(=O)O)CCN(CC(=O)O)CC3)C(=O)N[C@@H](CCCNC(=N)N)C(=O)N[C@@H](CC(N)=O)C(=O)N[C@@H](CC(N)=O)C(=O)N[C@@H](Cc3ccccc3)C(=O)N[C@@H](CCCCN)C(=O)N[C@H](C(=O)N[C@@H](CCC(=O)O)C(=O)N[C@@H](CCC(=O)O)C(=O)N[C@@H](Cc3ccc(O)cc3)C(=O)O)[C@@H](C)O)[C@@H](C)O)C2=O)cc(OC)c1OC` (stereo not given in full), the Activity result is “Non-toxic” in series [1] and “Not Active” in series [2]. Also, the affinity on D(2) dopamine receptor, expressed as Ki, was 8.01 nM.
For `C=CCN1CCC[C@H]1CNC(=O)c1cc(CCCSC2CC(=O)N(CCCCCC(=O)NCCOCCOCCOCCOCCC(=O)N[C@@H](Cc3cnc[nH]3)C(=O)N[C@@H](C)C(=O)N[C@H](C(=O)N[C@@H](Cc3ccc(O)cc3)C(=O)N3CCC[C@H]3C(=O)N[C@@H](CCCNC(=N)N)C(=O)N[C@@H](Cc3cnc[nH]3)C(=O)O)[C@@H](C)CC)C2=O)cc(OC)c1OC` (stereo not given in full) the same measures were “Non-toxic”, “Not Active” and 1.47 nM.
The corresponding values for `C=CCN1CCC[C@H]1CNC(=O)c1cc(CCCSC2CC(=O)N(CCCCCC(=O)NCCOCCOCCOCCOCCC(=O)N[C@@H](CCCCNC(=O)O/N=C/c3ccc([Si](F)(C(C)(C)C)C(C)(C)C)cc3)C(=O)N[C@@H](Cc3cnc[nH]3)C(=O)N[C@@H](C)C(=O)N[C@H](C(=O)N[C@@H](Cc3ccc(O)cc3)C(=O)N3CCC[C@H]3C(=O)N[C@@H](CCCNC(=N)N)C(=O)N[C@@H](Cc3cnc[nH]3)C(=O)O)[C@@H](C)CC)C2=O)cc(OC)c1OC` (stereo not given in full) are “Non-toxic”, “Not Active” and 5.98 nM.
The corresponding values for `C=CCN1CCC[C@H]1CNC(=O)c1cc(CCCSC2CC(=O)N(CCCCCC(=O)NCCOCCOCCOCCOCCC(=O)N[C@@H](CCCCNC(=O)CN3CCN(CC(=O)O)CCN(CC(=O)O)CCN(CC(=O)O)CC3)C(=O)N[C@@H](Cc3cnc[nH]3)C(=O)N[C@@H](C)C(=O)N[C@H](C(=O)N[C@@H](Cc3ccc(O)cc3)C(=O)N3CCC[C@H]3C(=O)N[C@@H](CCCNC(=N)N)C(=O)N[C@@H](Cc3cnc[nH]3)C(=O)O)[C@@H](C)CC)C2=O)cc(OC)c1OC` (stereo not given in full) are “Non-toxic”, “Not Active” and 52 nM.
With `CC[C@H](C)[C@H](NC(=O)[C@H](C)NC(=O)[C@@H](N)Cc1cnc[nH]1)C(=O)N[C@@H](Cc1ccc(O)cc1)C(=O)N1CCC[C@H]1C(=O)N[C@@H](CCCNC(=N)N)C(=O)N[C@@H](Cc1cnc[nH]1)C(=O)O`, the Activity result in series [1] was “Non-toxic”; in series [2], “Not Active”. Further, the Ki (as a rule, the dissociation constant of the complex between target and ligand, obtained from inhibition or displacement) on D(2) dopamine receptor is > 1000 nM.
